ChEMBL document CHEMBL4020820, “Insights into the Impact of a Membrane-Anchoring Moiety on the Biological Activities of Bivalent Compounds As Potential Neuroprotectants for Alzheimer's Disease” (J Med Chem, 2018)
Active and inactive are the calls of the source. No cut-off for these calls is given here.

Legend:
[1] = Neuroprotective activity against tetracycline removal-induced cytotoxicity in human MC65 cells assessed as increase in cell viability after 72 hrs by MTT assay; assay type: functional, cell-based; details: MC65, 72 h
Procedure, shortened: (§1)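 MC65 cells kept in DMEM/10% FBS with 1 µg/mL tetracycline and G418. Cells washed twice with PBS, seeded in Opti-MEM at 4×10^4/well without tetracycline, given compound (0.3 µM, alone or in combination), 72 h at 37 °C. MTT added for 4 h, formazan dissolved in DMSO, A570 read. Viability as % of +TC controls; six replicates, ≥3 independent runs.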

Lipid bilayer [2] = assay: Binding affinity to DPPC membrane assessed as phase transition completion temperature at 5:1 […] molar ratio by differential scanning calorimetry (reference value: 43.1 degC)
Procedure, shortened: (§2)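 Multilamellar DPPC vesicles (2 mg lipid) with compound at various lipid:compound molar ratios (40:1 up to 5:1) in 100 mM NaCl, 25 mM Hepes pH 7.4, made by vortexing at 55 °C. Samples degassed 10 min, buffer as reference. DSC scans 10–60 °C at 60 °C/h. Traces normalized to DPPC content. Onset (Tc), completion temperature and enthalpy taken from thermograms.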

Lipid bilayer [3] = assay: Binding affinity to DPPC membrane assessed as increase in membrane thickness at […] at 50 degC by SAXD analysis
Procedure, shortened: (§3)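 DPPC (2 mg) with compound at 10:1 lipid:compound molar ratio, hydrated in 100 mM NaCl, 25 mM Hepes pH 7.4, vortexed at 55 °C to form multilamellar vesicles. Small- and wide-angle X-ray diffraction at 25 and 50 °C; 10 min equilibration, 10 min exposure; d-spacings and chain packing read from reflections.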

Brain [4] = assay: Effect on oxidative phosphorylation efficiency in C57BL/6 mouse brain mitochondria assessed as respiratory control ratio at 3.3 uM using succinate as substrate (reference value: 2.3 +/- 0.2); assay type: ADME
Lipid bilayer [5] = assay: Binding affinity to DPPC membrane assessed as shift in onset of transition temperature at 40:1 […] molar ratio by differential scanning calorimetry; procedure, shortened: as §2
Lipid bilayer [6] = assay: Binding affinity to DPPC membrane assessed as change in enthalpy by differential scanning calorimetry (reference value: 8.7 kcal/mol); procedure, shortened: as §2
Brain [7] = assay: Effect on oxidative phosphorylation efficiency in C57BL/6 mouse brain mitochondria assessed as ADP/O ratio at 3.3 uM using glutamate (reference value: 2.3 +/- 0.3); assay type: ADME
Brain [8] = assay: Effect on oxidative phosphorylation efficiency in C57BL/6 mouse brain mitochondria assessed as ADP/O ratio at 3.3 uM using succinate as substrate (reference value: 1.3 +/- 0.2); assay type: ADME
Brain [9] = assay: Effect on oxidative phosphorylation efficiency in C57BL/6 mouse brain mitochondria assessed as respiratory control ratio using glutamate at 3.3 uM (reference value: 3.8 +/- 0.5); assay type: ADME
Lipid bilayer [10] = assay: Binding affinity to DPPC membrane assessed as appearance of disordered membrane structure at […] at 25 degC by WAXD analysis; details: in the assay text read “SAXD analysis” for “WAXD analysis”; procedure, shortened: as §3
Lipid bilayer [11] = assay: Binding affinity to DPPC membrane assessed as appearance of disordered membrane structure at […] at 25 degC by SAXD analysis; procedure, shortened: as §3
Cortical neurone = assay: Neuroprotective activity in E17 rat primary cortical neurons assessed as increase in neurite outgrowth after 4 days by DAPI-staining based assay; assay type: functional, cell-based
Procedure, shortened: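 Rat E17 cortical neurons on poly-D-lysine coverslips (2×10^4/well) in neurobasal/B27/Glutamax, treated with DMSO or compound from DIV1. Fixed at DIV5 in 4% PFA; neurites immunostained for beta III tubulin, nuclei with DAPI.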

[12] = Effect on electron transport chain mitochondrial complex-4 activity in C57BL/6 mouse brain mitochondria assessed as change in first-order rate of consumption of reduced cytochrome C at 3.3 uM measured over 7.5 mins by spectrophotometry; assay type: ADME; details: 0.125 h
Procedure, shortened: (§4)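 Frozen-thawed C57BL/6 mouse brain mitochondria solubilized in 5% cholate (pH 7.2), diluted in KME buffer (100 mM KCl, 50 mM MOPS, 1 mM EGTA), treated with compound at 3.3 µM. Complex I: NADH consumption at 340 nm with 100 µM antimycin A, 1 mM decylubiquinone, 150 µM NADH, 40 µg/mL protein, ± 7.5 µM rotenone. Complex IV taken after background subtraction. Mean ± SEM, n=4.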

N2a = assay: Neuroprotective activity in mouse N2A cells assessed as increase in neurite outgrowth at 0.3 uM after 48 hrs by fluorescent microscopic method; assay type: functional, cell-based
Procedure, shortened: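 N2a cells seeded at 1×10^4/well in MEM with 0.5% FBS plus compound (0.3 µM) for 48 h. Neurite outgrowth stain, then fluorescence imaging at 10× (20 images per well). Average neurite length quantified; mean ± SEM, n=3.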

Brain [13] = assay: Effect on oxidative phosphorylation efficiency in C57BL/6 mouse brain mitochondria assessed as change in state 3 respiratory rate of succinate at 3.3 uM; assay type: ADME
[14] = Effect on electron transport chain mitochondrial complex-3 activity in C57BL/6 mouse brain mitochondria assessed as change in initial rate of reduction of cytochrome C at 3.3 uM in presence of decylubiquinone by spectrophotometry; assay type: ADME; procedure, shortened: as §4
Brain [15] = assay: Effect on oxidative phosphorylation efficiency in C57BL/6 mouse brain mitochondria assessed as decrease in ADP-stimulated respiratory rate of glutamate at 3.3 uM; assay type: ADME
Brain [16] = assay: Effect on oxidative phosphorylation efficiency in C57BL/6 mouse brain mitochondria assessed as change in state 3 respiratory rate of glutamate at 3.3 uM relative to control; assay type: ADME
[17] = Effect on electron transport chain mitochondrial complex-1 activity in C57BL/6 mouse brain mitochondria assessed as change in rate of NADH consumption at 3.3 uM in presence of antimycin A/decylubiquinone by spectrophotometry; assay type: ADME; procedure, shortened: as §4
Brain [18] = assay: Effect on oxidative phosphorylation efficiency in C57BL/6 mouse brain mitochondria assessed as change in state 4 respiratory rate of succinate at 3.3 uM; assay type: ADME
[19] = Effect on electron transport chain mitochondrial complex-2 activity in C57BL/6 mouse brain mitochondria assessed as change in rate of oxidation of DCPIP at 3.3 uM using succinate as substrate in presence of decylubiquinone by spectrophotometry; assay type: ADME; procedure, shortened: as §4
Lipid bilayer [20] = assay: Binding affinity to DPPC membrane assessed as phase separation in membrane structure at […] at 50 degC by SAXD analysis; procedure, shortened: as §3
MC65 = assay: Neuroprotective activity against tetracycline removal-induced cytotoxicity in human MC65 cells assessed as increase in cell viability at 0.3 uM after 72 hrs by MTT assay; assay type: functional, cell-based; procedure, shortened: as §1

SMILES | EC50 [1] | Ratio (Brain [4]) | Activity (Lipid bilayer [5]) | deltaH (Lipid bilayer [6]) | Ratio (Brain [7]) | Ratio (Brain [8]) | Ratio (Brain [9]) | Activity (Lipid bilayer [10]) | Activity (Lipid bilayer [11]) | Activity (N2a) | also measured
COc1cc(/C=C/C(=O)/C(Cc2cn(CCNC(=O)COCC(=O)NCCCCN[C@H]3CC[C@@]4(C)C(=CC[C@H]5[C@@H]6CC[C@H]([C@H](C)CCCC(C)C)[C@@]6(C)CC[C@@H]54)C3)nn2)=C(O)/C=C/c2ccc(O)c(OC)c2)ccc1O | 56.5 nM | 2.6 | Active | 3 to 5 kcal/mol | 2.4 | 1.1 | 3.9 | Active | Active | – | T (Lipid bilayer [2]): 42.4 °C; Activity (Lipid bilayer [3]): Active
COc1cc(/C=C/C(=O)/C(Cc2cn(CCNC(=O)COCC(=O)NCCCCO[C@H]3CC[C@@]4(C)C(=CC[C@H]5[C@@H]6C[C@@H]7O[C@]8(CC[C@@H](C)CO8)[C@@H](C)[C@@H]7[C@@]6(C)CC[C@@H]54)C3)nn2)=C(O)/C=C/c2ccc(O)c(OC)c2)ccc1O | 8.3 nM | 2.1 | Active | 3 to 5 kcal/mol | 2.3 | 1.1 | 3.9 | Active | Active | Active | Activity (Cortical neurone): Active; T (Lipid bilayer [2]): 42.4 °C; Activity [12]: Not Active; Activity (Brain [13]): Non-Toxic; Activity [14]: Not Active; Activity (Brain [15]): Toxic; Activity (Brain [16]): 11.5%; Activity [17]: Not Active; Activity (Brain [18]): Non-Toxic; Activity [19]: Not Active; Activity (Lipid bilayer [20]): Active
COc1cc(/C=C/C(=O)/C(Cc2cn(CCCCCCNC(=O)COCC(=O)NCCCCN[C@H]3CC[C@@]4(C)C(=CC[C@H]5[C@@H]6CC[C@H]([C@H](C)CCCC(C)C)[C@@]6(C)CC[C@@H]54)C3)nn2)=C(O)/C=C/c2ccc(O)c(OC)c2)ccc1O | 212 nM | – | – | – | – | – | – | – | – | – | –
COc1cc(/C=C/C(=O)/C(Cc2cn(CCCCCCNC(=O)COCC(=O)NCCCCO[C@H]3CC[C@@]4(C)C(=CC[C@H]5[C@@H]6C[C@@H]7O[C@]8(CC[C@@H](C)CO8)[C@@H](C)[C@@H]7[C@@]6(C)CC[C@@H]54)C3)nn2)=C(O)/C=C/c2ccc(O)c(OC)c2)ccc1O | 30.3 nM | – | – | – | – | – | – | – | – | Active | Activity (Cortical neurone): Active
COc1cc(/C=C/C(=O)/C(Cc2cn(CCCCCCNC(=O)COCC(=O)NCCCCO[C@H]3CC[C@@]4(C)C(=CC[C@H]5[C@@H]6CC[C@H]([C@H](C)CCCC(C)C)[C@@]6(C)CC[C@@H]54)C3)nn2)=C(O)/C=C/c2ccc(O)c(OC)c2)ccc1O | 1850 nM | – | – | – | – | – | – | – | – | – | –
COc1cc(/C=C/C(=O)/C(Cc2cn(CCNC(=O)COCC(=O)NCCCCO[C@H]3CC[C@@]4(C)C(=CC[C@H]5[C@@H]6CC[C@H]([C@H](C)CCCC(C)C)[C@@]6(C)CC[C@@H]54)C3)nn2)=C(O)/C=C/c2ccc(O)c(OC)c2)ccc1O | 296 nM | 2.4 | Active | 3 to 5 kcal/mol | 2.4 | 1.2 | 4.4 | Active | Active | – | Activity (Lipid bilayer [20]): Active
CCCCNC(=O)COCC(=O)NCCn1cc(C/C(C(=O)/C=C/c2ccc(O)c(OC)c2)=C(O)\C=C\c2ccc(O)c(OC)c2)nn1 | – | 1.2 | – | – | – | – | – | – | – | inactive | Activity (MC65): inactive
